Laboratory results: article PMC7917164 (Bioorganic & medicinal chemistry, 2020)
Marks after values point to notes of the source that are not given here.

What was measured:
[1] = Kinetic aqueous solubility by UV/Vis absorbance in PBS buffer; format: physicochemical; conditions: pH 7.4, PBS buffer
[2] = tested on: Aβ38, Aβ40, Aβ42 and total Aβ peptide levels in SHSY5Y-APP cells; test: Meso Scale multiplex assay of Aβ peptides in SHSY5Y-APP cells; format: cell-based, human; conditions: concentration response
Procedure, shortened: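 Human SH-SY5Y neuroblastoma cells stably overexpressing wild-type human APP751 were exposed to the test compound at a range of concentrations. Aβ38, Aβ40, Aβ42 and total Aβ in the samples were measured by Meso Scale Sector 6000 multiplex assay. Plates were read on an MSD SECTOR Imager after read buffer was added, and peptide concentrations were back-fitted from their respective standard curves.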

[3] = tested on: Notch processing by γ-secretase; test: Notch processing in H4-APP751 cells transfected with the NΔE construct; format: cell-based, human; conditions: 24hrs, 22d 10 μM and 1 μM, DAPT 300 nM and 100 nM
Procedure, shortened: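 H4 human neuroglioma cells stably overexpressing human APP751 were transfected with an […] Myc-tagged NΔE Notch construct. They were then treated with the test compound, a reference γ-secretase inhibitor or vehicle for 24 h and harvested 48 h post-transfection. Western blots were probed with anti-Myc antibody to detect NΔE and NICD, with β-actin as loading control.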

[4] = Pharmacokinetic evaluation after single iv and po administration; format: in vivo, male CD-1 mice; conditions: for Fraction of oral dose absorbed: accounting for first-pass effects
[5] = tested on: plasma Aβ38, Aβ40 and Aβ42 levels; test: Pharmacodynamic study using J20 mice; format: in vivo, female J20 mice; conditions: daily oral, 3-day treatment
Procedure, shortened: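 Female J20 transgenic mice (5–6 months old, n=5/dose) received the test compound or vehicle (5% NMP/95% PEG300) by oral gavage once daily for three days. Animals were killed 4 h after the day-3 dose, and plasma and brain were collected. Aβ38, Aβ40 and Aβ42 were quantified with Meso Scale multiplex kits, and data were analysed as mean ± SEM with ANOVA.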

[6] = tested on: plasma and brain Aβ38, Aβ40 and Aβ42 levels; test: Pharmacodynamic study using Tg2576 mice; format: in vivo, female Tg2576 mice; conditions: 50 mg/kg, oral daily, 14 days
Procedure, shortened: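 Dosing was by oral gavage in female Tg2576 mice (5–6 months old, n=12/dose), given the test compound or vehicle (5% NMP/95% PEG300) daily for 14 consecutive days. Mice were killed 4 h after the final dose on day 14, and plasma and brain were harvested. Aβ38, Aβ40 and Aβ42 were measured by Meso Scale multiplex assay, and results were expressed as mean ± SEM with ANOVA.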

[7] = tested on: Aβ42 levels (γ-secretase modulation) in SHSY5Y-APP cells; test: Cell-based ELISA assay for measuring extracellular Aβ42 levels; set-up: species or system human
[8] = male, CD-1, mouse, plasma, iv, 1 mg/kg

With `CCn1nc2c(c1Nc1nc(-c3ccc(-n4cnc(C)c4)c(OC)n3)cs1)CCCC2` [Compound 22d, N-(2-ethyl-4,5,6,7-tetrahydro-2H-indazol-3-yl)-4-(6-methoxy-5-(4-methyl-1H-imidazol-1-yl)pyridin-2-yl)thiazol-2-amine] the “Kin. Aq. Sol.” value [1] was 4.5* μM, the Aβ38 levels [2] was “potentiated” and the Aβ40 levels [2] was “suppressed”. For the same compound, the Aβ42 levels [2] was “suppressed”, the “total levels of Aβ” value [2] was “no change” and the “Notch processing (NΔE to NICD)” value [3] was “did not inhibit”. For the same compound, the “Clearance as share of mouse hepatic blood flow” value ([4]; iv, male CD-1 mice, hepatic blood flow ~90 mL/min/kg) was “approximately 40%”, the “Fraction of oral dose absorbed” value ([4]; po, mice) was roughly 90% and the “Share of absorbed dose metabolized during the first-pass” value ([4]; po, mice, assuming hepatic elimination) was “approximately 40%”.
For `CCn1nc2c(c1Nc1nc(-c3ccc(-n4cnc(C)c4)c(OC)n3)cs1)CCC2` [Compound 64, N-(2-ethyl-2,4,5,6-tetrahydrocyclopenta[c]pyrazol-3-yl)-4-(6-methoxy-5-(4-methyl-1H-imidazol-1-yl)pyridin-2-yl)thiazol-2-amine], the “Effect on plasma Aβ42 and Aβ40” value ([5]; 25, 50 and 100 mg/kg) was “dose-dependent reduction”, the “Effect on Aβ38 levels” value ([5]; plasma) was “reduced” and the “Effect on plasma Aβ38 levels” value [6] was “potentiating”. The “Effect on plasma Aβ42 and Aβ40 levels” value [6] was “decreased”, the “Parent Aβ42 IC50” value [7] was 0.041 µM and the clearance at 24 h [4, 8] was 43.5 mL/min/kg. The half-life [4, 8] was 42 min and the “Fraction of oral dose absorbed” value ([4]; po, mice) was “greater than 80%”.
